# Fh CTSL1 inh – cathepsin L1 inhibition, PFM18AAP counter-screen. recombinant F. hepatica cathepsin L1, Z-Leu-Arg-MCA fluorescence. inhibition, % at 5.96 µM. hit rate 0.49% among 300,000;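 active means inhibition above the mean of all tested compounds plus 3 SD, set per screening campaign, cut at about 17% in these data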;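 further: 0% = plate median of test compound wells and 100% = 1 µM Z-Phe-Ala-diazomethylketone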
# aDG glyco up – alpha-DG glycosylation activation | Pro5-aDG cells, alpha-DG glycosylation AlphaScreen (IIH6); 0% Pro5, 100% B10-LARGE cell signal | hit rate 0.22% among 360,000 | activation, % at 10 µM;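 active means activation of at least 8% versus controls, or a plate z-score of at least 8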;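 further: Pro5 are CHO cells carrying HIG-tagged alpha-DG that lacks glycosylation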
# PKA-R1A activ – PKA-R1A complex activation; activation, % at 11.4 µM; PKA-R1A dissociation, Cy5-IP20 fluorescence polarization; scaled: DMSO 0%, 113 µM cGMP 100%; P00514+P68181; hit rate 0.083% among 340,000;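 active means percent activation above the mean of all tested compounds plus 3 SD, cut at about 19% in these data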;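 further: higher means more PKAc released from R1A so a rise in polarization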
# PKA-R2B act – PKA-R2B complex activation. P22694+P31323. activation, % at 11.4 µM. PKA-R2B holoenzyme dissociation, Cy5-IP20 fluorescence polarization; R2B truncated from residue 108, S112A mutant; 0% DMSO only, 100% 113 µM cGMP. hit rate 0.079% among 340,000;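 active means activation above a cutoff set at the mean over all compounds plus 3 SD, cut at about 18% in these data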;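 further: higher means more holoenzyme dissociation and a rise in polarization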
# Target sequence (P31323 whole entry, looked up, other chains not shown, the tested form may be a part): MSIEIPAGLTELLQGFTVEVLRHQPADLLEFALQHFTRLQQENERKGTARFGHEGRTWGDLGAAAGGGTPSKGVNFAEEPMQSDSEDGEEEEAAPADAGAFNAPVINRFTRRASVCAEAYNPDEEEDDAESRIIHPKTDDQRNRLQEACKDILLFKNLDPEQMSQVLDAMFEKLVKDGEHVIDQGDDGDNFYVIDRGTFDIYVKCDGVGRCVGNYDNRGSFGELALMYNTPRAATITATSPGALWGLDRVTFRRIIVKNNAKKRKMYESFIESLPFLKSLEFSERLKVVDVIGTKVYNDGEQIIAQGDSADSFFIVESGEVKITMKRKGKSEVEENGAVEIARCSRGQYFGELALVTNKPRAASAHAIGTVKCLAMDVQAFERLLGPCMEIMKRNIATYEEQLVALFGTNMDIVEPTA
# UCH37 inh – inhibitors of human deubiquitinating enzyme UCH37; Q9Y5K5; purified proteasome/UCH37, Ub-AMC cleavage fluorescence; inhibition, % (no concentration beside the values); hit rate 0.33% among 330,000; AID 588478;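 active means mean inhibition over replicate wells above about 20%, limit read from the data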;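 further: 0% = compound-free wells with enzyme and 100% = wells lacking proteasome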
# Target sequence (Q9Y5K5 whole entry, looked up): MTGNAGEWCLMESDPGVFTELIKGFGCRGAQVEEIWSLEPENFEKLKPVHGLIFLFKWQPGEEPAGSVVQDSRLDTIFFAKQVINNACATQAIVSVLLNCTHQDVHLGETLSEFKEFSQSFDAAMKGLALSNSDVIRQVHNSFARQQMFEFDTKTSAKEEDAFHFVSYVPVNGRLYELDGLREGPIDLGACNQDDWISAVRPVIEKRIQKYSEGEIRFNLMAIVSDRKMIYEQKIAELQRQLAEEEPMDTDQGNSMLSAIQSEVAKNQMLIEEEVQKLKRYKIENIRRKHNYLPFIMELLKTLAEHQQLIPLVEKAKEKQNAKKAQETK
#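 Material: Human UCH37 enzyme supplied as purified proteasome complex | Schedule: 30 min compound-proteasome preincubation then 25 min substrate reaction, room temperature | Detection: AMC fluorescence from Ub-AMC cleavage, excitation 355 nm, emission 460 nm | Benchmarks: Wells without proteasome as full block, compound-free enzyme plus substrate as uninhibited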
# UCH37 confirm – confirmation of human UCH37 deubiquitinating enzyme inhibitors | shares compounds with UCH37 inh | Proteasome-bound UCH37, Ub-AMC cleavage fluorescence | inhibition, % at 20 µM | hit rate 27% among 480 | AID 624100;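 active means average inhibition over replicates above about 50%, so the earlier screening hit is confirmed, limit read from the data; inactive means the rest, counted as false positives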;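 further: based on cleavage rate fitted by regression over a 30 min kinetic read; 0% = proteasome plus Ub-AMC and 100% = Ub-AMC without proteasome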
# aDG glyco conf – confirmation of alpha dystroglycan glycosylation activators. shares compounds with aDG glyco up. Pro5-aDG cells, alpha-DG glycosylation, IIH6 AlphaLISA; scaled to LARGE-overexpressing B10 cells as 100%. activation, % at 10 µM (by protocol). hit rate 17% among 600. AID 651671;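 active means activation of at least 7% in one or more replicates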;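 further: cells exposed to compound for two days before detection; 0% = DMSO-treated Pro5 cells and 100% = DMSO-treated B10-LARGE cells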
# * = called active by the depositor; x = no result given. Only some compounds are listed: those with a hit (about 0.94% of all), similar ones and a draw of the others.
SMILES,Fh CTSL1 inh,aDG glyco up,PKA-R1A activ,PKA-R2B act,UCH37 inh,aDG glyco conf,others
COC(=O)c1ccc(-n2c(C)cc(-c3csc(NC(=O)c4ccc(S(=O)(=O)N(C)C)cc4)n3)c2C)cc1,-2.8,10.7*,-4.4,-8.4,0.4,0.2,
O=C(Nc1cccc2ccccc12)c1ccc([N+](=O)[O-])s1,2.6,12.5*,-0.4,-7.9,1.4,5.7*,
Cc1ccc(NC2=CC(=NS(=O)(=O)c3cccs3)c3ccccc3C2=O)cc1C,x,x,x,x,3.7,x,
Cc1cc(-c2csc(NC(=O)c3cccc(S(=O)(=O)N(C)C)c3)n2)c(C)n1-c1ccccc1,-0.9,10.8*,-2.3,-7.3,-0.9,1.3,
N#Cc1ccccc1Cn1c(=O)n(-c2ccc(CC(=O)NCc3ccco3)cc2)c(=O)c2sccc21,-0.7,10.2*,0.5,17.6,5.3,0.1,
Cc1ccccc1Nc1nc(N)nc(COC(=O)c2ccco2)n1,x,3.8*,-6.7,1.1,2.4,1.2,
CC(C)(C)c1cc(C=NO)cc(C(C)(C)C)c1O,x,x,x,x,4.9,x,
O=C(CN1CCN(S(=O)(=O)c2ccc(Br)cc2)CC1)NN=Cc1cccs1,x,x,x,x,2.9,x,
Nc1nonc1-n1nnc(C(=O)NN=Cc2cccc(Cl)c2)c1CN1CCCC1,x,x,x,x,1.6,x,
Cc1cccc2nc(-c3cccc(NC(=O)c4ccc(Cl)cc4)c3)cn12,-0.4,6.5*,-6.9,-6.0,-2.0,0.5,
CC(=NO)C(=O)C(CN1CCCCC1)CN1CCCCC1,x,x,x,x,0.7,x,
CCOc1ccc(NS(=O)(=O)c2ccc(C(=O)NCC3(N4CCCCC4)CCCCC3)cc2)cc1,11.5,0.7,0.0,8.0,5.1,x,
CC(=O)N1CCn2c3c(c4cc(C)ccc42)CCCC31 (centres undefined),3.0,-0.8,-0.6,-2.6,3.3,x,
C(=N\c1nc2ccccc2n1CCN1CCCCC1)/c1ccc2c(c1)OCO2,-1.6,7.8*,3.4,2.8,x,1.5,
O=C(O)c1ccc(C=NNc2ccc(F)cc2F)cc1,x,x,x,x,11.1,x,
CC(=NS(=O)(=O)c1ccc(C)cc1)N1CCN(S(=O)(=O)c2ccccc2)C1C(C)C (centres undefined),x,x,x,x,5.4,x,
O=C(OCc1ccccc1)N1CCC2CC1c1cc(N3CCCCC3)ccc12 (centres undefined),x,5.9*,-0.9,-3.0,x,-1.1,
CCS(=O)(=O)N1CCCC(C(=O)c2ccc(OC)cc2C)C1 (centres undefined),1.7,24.6*,-10.1,0.9,2.1,-0.1,
COC(=O)C(C(C)=O)C1=C/C(=N\S(=O)(=O)c2ccc(C)cc2)c2ccccc2C1=O (centres undefined),-1.4,0.3,-9.3,-6.9,x,x,
Cc1c(C=NNC(=O)c2ccccc2O)c2ccccn2c1C(=O)c1ccc(F)cc1,x,x,x,x,1.0,x,
CCOC(=O)c1csc(NC(=O)c2ccc(S(=O)(=O)N(C)C)cc2)n1,0.7,-0.2,-3.8,1.4,-2.3,x,
Cc1cncn1CCc1nc2c3ccccc3nc(SCC(=O)Nc3cccc(Cl)c3)n2n1,-2.4,8.7*,-3.8,-3.3,5.5,5.3*,
Cc1cc(C)c(C(N)=O)c(Nc2cccc3ccccc23)n1,-1.6,5.7*,3.9,-3.7,3.9,0.2,
C#CCOCCOCCOCCNc1nc(N2CCN(C(=O)[C@H]([C@@H](C)CC)n3cc([C@@H](N)CC(C)C)nn3)CC2)nc(N2CCN(C(=O)[C@H](Cc3ccc(O)cc3)n3cc([C@@H](N)CC(C)C)nn3)CC2)n1,10.7,x,x,x,5.5,x,
CCCCC[C@H](O)/C=C/[C@H]1[C@H](O)CC(=O)[C@@H]1CCCCCCC(=O)O,-2.0,x,x,x,x,x,
SMILES,Fh CTSL1 inh,aDG glyco up,PKA-R1A activ,PKA-R2B act,UCH37 inh,aDG glyco conf,others
OC(=Cc1ccc2ccccc2n1)c1ccncc1,x,x,x,x,5.3,x,
CN(C)c1nc(Oc2ccc(=O)n(C)n2)nc(N2CCOCC2)n1,-2.3,6.9*,-3.4,-5.0,4.0,0.2,
COc1cc(C=NNC(=O)CCc2n[nH]c(=O)[nH]c2=O)ccc1O,x,x,x,x,4.2,x,
Cc1ccc(C=NNc2ccc3ccccc3n2)o1,x,x,x,x,-28.3,x,
CCOc1c(O)ccc(/C=C2\SC(=S)NC2=O)c1[N+](=O)[O-],6.0,-0.4,-2.2,-3.0,58.7*,x,UCH37 confirm=62.8*
Clc1ccc(C=NNC2=Nc3cccc4cccc2c34)cc1,x,x,x,x,2.5,x,
CCOc1ccc(S(=O)(=O)N=C(c2ccccc2)N(C)C)cc1,x,x,x,x,-0.7,x,
NC(c1csc(Nc2cc(Oc3ccccc3)ncn2)n1)C1CCCCC1 (centres undefined),x,9.7*,x,x,x,10.7*,
COC(=O)CN(C#N)c1nc(C)cc(C)n1,8.0,-0.2,-7.7,-2.8,1.7,x,
[O-]/C(=C(\C(=S)Nc1cccc2ccccc12)[n+]1ccccc1)c1ccc(Cl)s1,1.1,-0.3,-7.7,-17.1,3.0,x,
COc1cc2[nH]c3c(=O)n4c(nc3c2cc1OC)SCCC4,1.8,31.1*,-3.0,-13.0,-24.8,21.6*,
COc1ccccc1-n1c(=O)[nH]c2c(C(N)=O)nc(C3CCCCC3)nc21,-0.9,-0.1,-6.6,-7.4,-4.8,x,
Cc1ccc(C)c(N2CCN(CCCNC(=O)Cn3cccc3C(=O)c3ccccc3)CC2)c1,4.5,10.5*,-6.2,1.0,1.3,3.0,
C[n+]1ccc(C=NNc2nc(Cl)c(C#N)c(Cl)c2Cl)cc1,x,x,x,x,25.1*,x,UCH37 confirm=31.6
COc1ccccc1Nc1nc(C)cc(C)c1C(N)=O,1.4,0.1,-3.6,-3.2,-0.6,x,
NC(=O)NN=Cc1ccc([N+](=O)[O-])o1,x,x,x,x,9.0,x,
COc1ccc(O)c(C=NNS(=O)(=O)c2ccc(C)cc2)c1,x,x,x,x,4.1,x,
O=S(=O)(c1ccc(Cl)cc1)N1CCN(c2ncnc3sccc23)CC1,x,4.8*,-3.1,-10.2,0.8,0.9,
CC1(C(=O)N/N=C/c2ccc([N+](=O)[O-])o2)CC1(Br)Br (centres undefined),2.1,4.6*,-1.7,-0.9,x,1.5,
COc1cccc(OCc2nc(-c3cccc([N+](=O)[O-])c3)no2)c1,0.8,-0.3,x,x,-0.2,x,
CCCCc1c(C)nn(-c2nnc3c4ccccc4n(C)c3n2)c1C,2.2,4.2*,2.5,-9.0,-0.4,2.2,
O=C(Nc1ccccc1F)c1ccc([N+](=O)[O-])s1,-3.9,16.3*,2.2,0.2,2.9,3.7*,
Nc1nc(Cl)cc(N2CCC(c3cc(-c4ccc(Cl)cc4Cl)n[nH]3)CC2)n1,-0.4,11.1*,-2.4,-5.1,-1.0,1.4,
Cc1ccc(C(=O)ON=Cc2ccc(N3CCCCC3)c([N+](=O)[O-])c2)cc1,x,x,x,x,40.4*,x,UCH37 confirm=-2.2
CCOC(=O)C(CC)C(C)=NNC(=O)c1ccccc1O (centres undefined),x,x,x,x,-8.6,x,
N#Cc1cc2ccc(N3CCOCC3)cc2cc1C#N,2.3,6.8*,-3.1,1.6,-41.8,2.2,
CN1CCN(c2ccc(S(=O)(=O)N3CCCCC3)cc2NC(=O)/C=C/c2ccc(OC(F)F)cc2)CC1,-4.1,7.5*,-6.3,-10.2,6.2,17.3*,
COc1cc(C=NNC(=O)COc2ccc(-n3cnnn3)cc2)ccc1OCC(N)=O,x,x,x,x,4.3,x,

# Screening data as filed in PubChem.
